We go through 28 compounds from ChEMBL document CHEMBL1157842, “Novel derivatives of 1,3,4-oxadiazoles are potent mitostatic agents featuring strong microtubule depolymerizing activity in the sea urchin embryo and cell culture assays” (Eur J Med Chem, 2010).

For series [1], the system named is Paracentrotus lividus. The series is described as follows: Antimitotic activity against Paracentrotus lividus embryo assessed as cleavage arrest after 10 to 15 mins fertilization 45 to 60 mins before first mitotic cycle completeion. Format: functional, organism-based. Put shortly:
(§1)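 Paracentrotus lividus embryos, gametes obtained by intracoelomic 0.5 M KCl injection. Fertilized eggs ([…] post-fertilization, 45–60 min before first mitosis) were exposed to 2-fold decreasing concentrations, at up to 3000 embryos/mL in filtered sea water at room temperature. Stocks were 5 mM in 95% EtOH or 5–10 mM in DMSO, diluted 10-fold with 95% EtOH. Read-out was scored at 2.5–6 h: threshold concentration for cleavage alteration or full mitotic arrest. Duplicate measurements.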

Series [2] has as its system Paracentrotus lividus. The series is described as follows: Antiproliferative activity against Paracentrotus lividus embryo assessed as cleavage alteration after 10 to 15 mins fertilization 45 to 60 mins before first mitotic cycle completeion. Format: functional, organism-based. Put shortly: as §1
For series [3], the system named is Paracentrotus lividus. The series is described as follows: Cytotoxicity against Paracentrotus lividus embryo assessed as embryo spinning after 9 to 12 hrs fertilization and 0.5 to 20 hrs treatment. Format: functional, organism-based. Put shortly:
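Paracentrotus lividus free-swimming blastulae treated just after hatching (9–12 h post-fertilization). Behavior was monitored by light microscopy and embryo spinning scored as threshold concentration. Embryos were held in filtered sea water at room temperature with paddle agitation. Compound stocks were in 95% EtOH or DMSO diluted in EtOH; maximal tolerated final DMSO 0.05%, EtOH 1%.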

In series [4] the test system is A549. Kind of series: Cytotoxicity against human A549 cells after 24 hrs by MTT assay. Format: functional, cell-based. The conditions noted are these: A549, 24 h. Put shortly: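 A549 cells in DMEM/10% FBS at 3 × 10³ cells/well, treated 24 h (8 wells per concentration), with 0.4% DMSO as control. MTT (final 0.5 mg/mL) was added for the last 2 h and formazan dissolved in DMSO containing 10% SDS/0.6% acetic acid. OD read at 590 nm (690 nm reference). Three repeats; IC50 from sigmoidal fit.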
(In general: Formazan colour is commonly taken as a measure of viable cells.)

Series [5] relates to A549. Kind of series: Induction of microtubule disruption in human A549 cells at 25 uM after 8 hrs by indirect immunofluorescence microscopic analysis. Format: functional, cell-based. In outline: (§2)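 A549 cells on glass coverslips (2 × 10⁴ per coverslip) exposed 8 h at 37 °C, 5% CO₂, with 0.6% DMSO as negative control. Fixed cells were stained with mouse anti-α-tubulin (1:400) and Alexa Fluor 488 goat anti-mouse IgG (1:200). Microtubule network examined by fluorescence microscopy.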

Series [6] is filed under the species Bos taurus. The series is described as follows: Inhibition of purified bovine brain tubulin polymerization at 10 uM after 1 hr by VEC-DIC microscopic analysis. In outline:
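Bovine brain tubulin (1.2 mg/mL) in BRB80 (80 mM PIPES pH 6.8, 1 mM MgCl₂, 1 mM EGTA) was polymerized with 10% DMSO and 0.5 mM GTP. It was then incubated 1 h at 37 °C with compound, using 0.6% DMSO as negative control. Microtubule assembly was scored by VEC-DIC video microscopy.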

For series [7], the system named is A549. The series is described as follows: Cell cycle arrest in human A549 cells assessed as accumulation at G2/M phase after 24 hrs using propidium iodide staining by flow cytometry. Format: functional, cell-based. Put shortly: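 A549 cells seeded at 5 × 10⁵ per 50 mm dish and treated 24 h, with 0.4% DMSO as negative control. Cells were trypsinized, fixed in 70% ethanol at −20 °C, then treated with RNase 1 mg/mL for 30 min at 37 °C and propidium iodide for 30 min at 37 °C. DNA content of 10000 cells measured by flow cytometry; EC50 for G2/M accumulation.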
For orientation: Flow cytometry measures light scatter and fluorescence of single cells or particles in a stream.

Series [8] in a line: Inhibition of tubulin polymerization at 10 uM.
The test system of series [9] is A549. The series is described as follows: Induction of microtubule disruption in human A549 cells at 5 uM after 8 hrs by indirect immunofluorescence microscopic analysis. It is filed as functional, cell-based. Put shortly: as §2
Series [10] deals with Paracentrotus lividus. The series is described as follows: Toxicity in Paracentrotus lividus embryo assessed as mortality at => 1 uM after 9 to 12 hrs fertilization. Format: organism-based. The conditions noted are these: in vivo.
Series [11] relates to A549. The series is described as follows: Induction of microtubule disruption in human A549 cells at 20 uM after 8 hrs by indirect immunofluorescence microscopic analysis. It is filed as functional, cell-based.
The mark [12] stands for this setting: Homo sapiens, A549, 24 h, read-out: EC50.

Molecules are shown by their SMILES. Calls of active or inactive are those of the source.

The EC50 is the concentration at which the effect is half-maximal. For the compound `COc1ccc(/C=C\c2cc(OC)c3c(c2)OCO3)cc1O` [Combretastatin A-2], the results for the EC50 in series [1], in [2] and in [3] were 10 nM, 2 nM and 50 nM, respectively.

With `CS(=O)(=O)c1ccc(Nc2nnc(-c3ccccc3N)o2)cc1`, the EC50 in [1] was > 4000 nM; in [2], 4000 nM; in series [3], > 5000 nM.

With `Nc1csnc1-c1nnc(Nc2ccc(Cl)cc2)o1`, the EC50 in series [1] turned out to be 500 nM; in series [2] it was 200 nM; in series [3] it was 500 nM.

Regarding `Nc1nc2ccccc2cc1-c1nnc(Nc2ccc3c(c2)OCO3)o1`, the values for the concentration for a half-maximal effect (EC50) in [1], in series [2] and in [3] were 2000 nM, 50 nM and > 2000 nM, respectively.

`Nc1cc2c(cc1-c1nnc(Nc3ccc4c(c3)OCO4)o1)OCO2`: the 50% effective concentration (EC50) stood at 500 nM in series [1], 50 nM in series [2] and 200 nM in [3].

One may read the IC50 as the concentration needed to halve the response being measured. Higher therefore signals lower potency. As for `Nc1ccccc1-c1nnc(Nc2ccc3c(c2)OCCO3)o1`, in series [4], the half-maximal inhibitory concentration (IC50) stood at 1570 nM. For the same compound, the result in series [5], in [6] and in [8] was Active. The EC50 worked out at 20 nM in series [1], 2820 nM in [7] (setting [12]), 1 nM in series [2] and 100 nM in series [3]. In series [9], the outcome was inactive.

`Cn1ncc(NCc2cccnc2)c1-c1nnc(Nc2ccc3c(c2)OCCO3)o1`: the EC50 was 1000 nM in series [1], 200 nM in [2] and > 2500 nM in series [3].

`c1cc(CNc2csnc2-c2nnc(Nc3ccc4c(c3)OCCO4)o2)ccn1` returned an IC50 in [4] of 53.5 nM. Besides, the result in series [6], in [8] and in series [9] was Active. For the same compound, the 50% effective concentration (EC50) was 5 nM in series [1]; 63 nM in series [7] (setting [12]); “Dose-dependent effect” in series [7] (a549); 2 nM in [2]; 100 nM in [3].

As for `Nc1[nH]ncc1-c1nnc(Nc2ccc3c(c2)OCO3)o1`, the EC50 in series [1], in [2] and in [3] was > 20000 nM each time.

As for `c1cc(CNc2csnc2-c2nnc(Nc3ccc4c(c3)OCO4)o2)ccn1`, the EC50 in [1] was determined as 5 nM; in series [2], 2 nM; in series [3], 20 nM.

In the case of `c1cncc(CNc2cn[nH]c2-c2nnc(Nc3ccc4c(c3)OCCO4)o2)c1`, the concentration for a half-maximal effect (EC50) was > 10000 nM in series [1], 1000 nM in series [2] and > 10000 nM in [3].

`c1ccc(-c2nnc(Nc3ccc4c(c3)OCO4)o2)c(NCc2ccncc2)c1`: the EC50 in series [1] worked out at 2 nM; in [2] it was 0.5 nM; in [3] it was 5 nM.

Turning to `COc1cc(N)c(-c2nnc(Nc3ccc4c(c3)OCO4)o2)c(OC)c1`, the EC50 in series [1] stood at 200 nM; in series [2], 50 nM; in [3], 1000 nM.

In the case of `c1cncc(CNc2cn[nH]c2-c2nnc(Nc3ccc4c(c3)OCO4)o2)c1`, the concentration giving a half-maximal response (EC50) in series [1] is > 10000 nM; in series [2], 1000 nM; in series [3], > 10000 nM.

Regarding `COc1cc([C@@H]2c3cc4c(cc3[C@H](O)[C@H]3COC(=O)[C@H]23)OCO4)cc(OC)c1OC` [PODOFILOX], the concentration for a half-maximal effect (EC50) in series [1] amounted to 50 nM; in series [2], 20 nM; in series [3], 500 nM.

As to `COc1cc(-c2nnc(Nc3ccc4c(c3)OCO4)o2)cc(OC)c1OC`, the results for the EC50 in series [1], in series [2] and in [3] were 1000 nM, 400 nM and > 5000 nM, respectively. In addition, the Activity result in series [10] was “Toxic”.

For `Nc1csnc1-c1nnc(Nc2ccc3c(c2)OCO3)o1`, the half-inhibitory concentration (IC50) in [4] is > 20000 nM. Further, the result in series [11] was inactive. Besides, the half-maximal effective concentration (EC50) in series [1] was 4000 nM; in [7] (setting [12]) it was > 20000 nM; in [2], 500 nM; in series [3], > 5000 nM.

For the compound `c1cncc(CNc2ccccc2-c2nnc(Nc3ccc4c(c3)OCCO4)o2)c1`, the concentration giving a half-maximal response (EC50) in series [1] was determined as 5 nM; in [2], 1 nM; in series [3], 5 nM.

Take `c1cncc(CNc2csnc2-c2nnc(Nc3ccc4c(c3)OCCO4)o2)c1`: the EC50 was 10 nM in series [1], 5 nM in [2] and 100 nM in series [3].

Regarding `Clc1ccc(Nc2nnc(-c3nscc3NCc3cccnc3)o2)cc1`, the EC50 in [1] is 2000 nM; in [2] it was 500 nM; in series [3] it was > 2500 nM.

As for `COc1ccc(/C=C\c2cc(OC)c(OC)c(OC)c2)cc1OP(=O)(O)O` [FOSBRETABULIN DISODIUM], the 50% effective concentration (EC50) in series [1] was 10 nM; in [2], 5 nM; in series [3], 1000 nM.

Regarding `COc1ccc(-c2nnc(Nc3ccc4c(c3)OCCO4)o2)c(N)c1`, the 50% effective concentration (EC50) came to 100 nM in series [1], 25 nM in series [2] and 200 nM in series [3].

In [4], `c1ccc(-c2nnc(Nc3ccc4c(c3)OCCO4)o2)c(NCc2ccncc2)c1` registered an IC50 of 15 nM. Further, the result in series [6], in series [8] and in [9] was Active. Besides, the EC50 was 2 nM in series [1]; 44.5 nM in series [7] (setting [12]); “Dose-dependent effect” in [7] (a549); 0.5 nM in series [2]; 5 nM in series [3].

Turning to `c1cncc(CNc2csnc2-c2nnc(Nc3ccc4c(c3)OCO4)o2)c1`, the figures for the EC50 in series [1], in series [2] and in [3] were 50 nM, 5 nM and 50 nM, respectively.

For `c1cncc(CNc2ccccc2-c2nnc(Nc3ccc4c(c3)OCO4)o2)c1`, the concentration for a half-maximal effect (EC50) stood at 5 nM in series [1], 1 nM in [2] and 5 nM in [3].

As to `c1ccc(-c2nnc(Nc3ccc4c(c3)OCCO4)o2)c(NCc2ccns2)c1`, the EC50 in [1] was 5000 nM; in series [2] it was 2000 nM; in series [3] it was 5000 nM.

With `COC(=O)Nc1nc2cc(C(=O)c3cccs3)ccc2[nH]1` [NOCODAZOLE], it took 36.6 nM to reach half-maximal inhibition in [4] (IC50). For the same compound, the concentration for a half-maximal effect (EC50) in [1] came to 10 nM; in series [7] (setting [12]), 106 nM; in [2] it was 5 nM; in series [3] it was 100 nM.

In turn, `Nc1ccccc1-c1nnc(Nc2ccc3c(c2)OCO3)o1` showed a concentration for half-maximal inhibition (IC50) in [4] of 3000 nM. Also, the outcome in series [5], in series [6] and in series [8] was Active. The half-maximal effective concentration (EC50) in [1] came out at 10 nM; in series [7] (setting [12]), 8550 nM; in series [2], 1 nM; in [3] it was 1000 nM. In series [9], the result was inactive.
